The values that follow come from ChEMBL document CHEMBL1125165, “Inhibition of ornithine decarboxylase by the isomers of 1,4-dimethylputrescine” (J Med Chem, 1990).

For experiment [1], the target named is T1, Ornithine decarboxylase (Rattus norvegicus) (UniProt P09057).
T1 sequence (whole entry): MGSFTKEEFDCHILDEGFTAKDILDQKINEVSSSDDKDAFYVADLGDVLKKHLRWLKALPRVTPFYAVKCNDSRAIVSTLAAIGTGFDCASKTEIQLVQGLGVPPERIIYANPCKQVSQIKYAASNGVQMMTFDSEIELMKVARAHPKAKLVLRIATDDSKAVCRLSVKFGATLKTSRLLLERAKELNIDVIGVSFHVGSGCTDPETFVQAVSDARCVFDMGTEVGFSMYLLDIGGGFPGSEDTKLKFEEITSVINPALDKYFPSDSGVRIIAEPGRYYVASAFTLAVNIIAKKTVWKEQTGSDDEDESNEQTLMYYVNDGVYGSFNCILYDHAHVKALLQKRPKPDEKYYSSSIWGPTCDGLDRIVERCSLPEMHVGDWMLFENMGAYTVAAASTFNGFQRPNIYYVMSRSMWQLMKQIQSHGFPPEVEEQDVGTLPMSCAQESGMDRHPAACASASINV
Briefly: In vivo inhibitory activity against Ornithine Decarboxylase (ODC) in H-35 hepatoma cells. In kind it is functional. On the set-up: unit not given here.

Experiment [2] addresses T1, Ornithine decarboxylase (Rattus norvegicus). Briefly: In vivo inhibitory activity against Ornithine Decarboxylase (ODC) in rats. In kind it is functional, organism-based. Also noted: concentration or dose not given beside the values.
The target of another experiment is T2, Ornithine decarboxylase (Rattus norvegicus, UniProt P09057).
T2 sequence (P09057 whole entry): T1 sequence (whole entry)
Briefly: (§1) In vitro inhibitory activity against Ornithine Decarboxylase (ODC) isolated from the livers of thioactamide treated rats. In kind it is functional, tissue-based, Liver. The essentials:
(§2)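 ODC was partially purified from livers of rats injected with thioacetamide (100 mg/kg), with specific activity 0.2 nmol/min per mg protein. Activity was measured in vitro across inhibitor concentrations. Ki was obtained by replotting apparent Km against inhibitor concentration.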

The species named for experiment [3] is Rattus norvegicus. Briefly: Effect on 1,4-Dimethylputrescine content of Thioacetamide treated rats after 1 hr. In kind it is functional. The essentials:
(§3)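 Female Wistar rats (100-130 g) were pretreated with dexamethasone or thioacetamide, and the analogue was given ip in saline-buffered solution. Liver was sampled 1 h or 3-4 h later. Free polyamines and analogue were measured in perchloric extracts. Polyamines are expressed as % of the inducer-treated liver content. Analogue is expressed as % of the total injected per g liver (10 ± 0.5 μmol). Mean ± SD, three experiments in duplicate.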

For experiment [4], the species on record is Rattus norvegicus. Briefly: Effect on 1,4-Dimethylputrescine content of meso isomer Dexamethasone treated rats after 1 hour. It counts as functional. In a few lines:
as §3

The species named for experiment [5] is Rattus norvegicus. Briefly: Effect on spermine content of Thioacetamide treated rats after 3 hr. It counts as functional. The essentials: as §3
The species entered for experiment [6] is Rattus norvegicus. Briefly: Effect on spermidine content of (+) isomer Dexamethasone treated rats after 4 hour. In kind it is functional. In a few lines:
as §3

For experiment [7], the species on record is Rattus norvegicus. Briefly: Effect on spermine content of (-) isomer Dexamethasone treated rats after 1 hour. It counts as functional. In a few lines: as §3
Experiment [8] is filed under the species Rattus norvegicus. Briefly: Effect on 1,4-Dimethylputrescine content of meso isomer Dexamethasone treated rats after 4 hour. It counts as functional. In a few lines: as §3
The species named for experiment [9] is Rattus norvegicus. Briefly: Effect on putrescine content of Dexamethasone treated rats. In kind it is functional. In a few lines:
as §3

The species named for experiment [10] is Rattus norvegicus. Briefly: Effect on 1,4-Dimethylputrescine content of (+) isomer Dexamethasone treated rats after 1 hour. In kind it is functional. In a few lines:
as §3

The species named for experiment [11] is Rattus norvegicus. Briefly: Effect on spermidine content of Thioacetamide treated rats after 3 hr. It counts as functional. The essentials:
as §3

The species named for experiment [12] is Rattus norvegicus. Briefly: Effect on spermine content of (-) isomer Dexamethasone treated rats after 4 hour. In kind it is functional. The essentials:
as §3

The species entered for experiment [13] is Rattus norvegicus. Briefly: Effect on 1,4-Dimethylputrescine content of Thioacetamide treated rats after 3 hr. It counts as functional. In a few lines:
as §3

For experiment [14], the species on record is Rattus norvegicus. Briefly: Effect on putrescine content of Thioacetamide treated rats after 3 hr. In kind it is functional. In a few lines:
as §3

Experiment [15] is filed under the species Rattus norvegicus. Briefly: Effect on putrescine content of (-) isomer Dexamethasone treated rats after 4 hr. It counts as functional. The essentials: as §3
For experiment [16], the species on record is Rattus norvegicus. Briefly: Effect on spermidine content of meso isomer Dexamethasone treated rats after 1 hour. It counts as functional. The essentials:
as §3

For experiment [17], the species on record is Rattus norvegicus. Briefly: Effect on putrescine content of (+) isomer Dexamethasone treated rats after 4 hour. In kind it is functional. The essentials: as §3
The species named for experiment [18] is Rattus norvegicus. Briefly: Effect on putrescine content of (-) isomer Dexamethasone treated rats after 1 hour. It counts as functional. The essentials:
as §3

The species named for experiment [19] is Rattus norvegicus. Briefly: Effect on spermine content of Thioacetamide treated rats after 3 hour. In kind it is functional. The essentials:
as §3

The species entered for experiment [20] is Rattus norvegicus. Briefly: Effect on spermine content of meso isomer Dexamethasone treated rats after 1 hour. In kind it is functional. The essentials:
as §3

For experiment [21], the species on record is Rattus norvegicus. Briefly: Effect on spermidine content of Thioacetamide treated rats after 1 hr. It counts as functional. In a few lines: as §3
For experiment [22], the species on record is Rattus norvegicus. Briefly: Effect on 1,4-Dimethylputrescine content of (-) isomer Dexamethasone treated rats after 1 hour. In kind it is functional. The essentials:
as §3

The species entered for experiment [23] is Rattus norvegicus. Briefly: Effect on spermine content of (+) isomer Dexamethasone treated rats after 1 hour. In kind it is functional. The essentials:
as §3

Experiment [24] is filed under the species Rattus norvegicus. Briefly: Effect on putrescine content of meso isomer Dexamethasone treated rats after 4 hour. It counts as functional. The essentials: as §3
For experiment [25], the species on record is Rattus norvegicus. Briefly: Effect on putrescine content of (+) isomer Dexamethasone treated rats after 1 hour. In kind it is functional. The essentials:
as §3

Experiment [26] is filed under the species Rattus norvegicus. Briefly: Effect on spermine content of Thioacetamide treated rats. It counts as functional. In a few lines:
as §3

The species entered for experiment [27] is Rattus norvegicus. Briefly: Effect on spermine content of Thioacetamide treated rats after 1 hr. It counts as functional. The essentials: as §3
The species named for experiment [28] is Rattus norvegicus. Briefly: Effect on spermidine content of (-) isomer Dexamethasone treated rats after 1 hour. In kind it is functional. The essentials:
as §3

For experiment [29], the species on record is Rattus norvegicus. Briefly: Effect on spermidine content of (-) isomer Dexamethasone treated rats after 4 hour. In kind it is functional. The essentials: as §3
The species entered for experiment [30] is Rattus norvegicus. Briefly: Effect on putrescine content of Thioacetamide treated rats. In kind it is functional. In a few lines:
as §3

Experiment [31] is filed under the species Rattus norvegicus. Briefly: Effect on spermidine content of Thioacetamide treated rats. It counts as functional. The essentials:
as §3

For experiment [32], the species on record is Rattus norvegicus. Briefly: Effect on 1,4-Dimethylputrescine content of (-) isomer Dexamethasone treated rats after 4 hour. It counts as functional. In a few lines: as §3
The species entered for experiment [33] is Rattus norvegicus. Briefly: Effect on spermidine content of Dexamethasone treated rats. It counts as functional. The essentials: as §3
The species entered for experiment [34] is Rattus norvegicus. Briefly: Effect on spermine content of meso isomer Dexamethasone treated rats after 4 hour. In kind it is functional. In a few lines:
as §3

The species entered for experiment [35] is Rattus norvegicus. Briefly: Effect on spermine content of (+) isomer Dexamethasone treated rats after 4 hour. In kind it is functional. The essentials:
as §3

The species entered for experiment [36] is Rattus norvegicus. Briefly: Effect on 1,4-Dimethylputrescinecontent of (+) isomer Dexamethasone treated rats after 4 hour. It counts as functional. In a few lines:
as §3

For experiment [37], the species on record is Rattus norvegicus. Briefly: Effect on putrescine content of meso isomer Dexamethasone treated rats after 1 hour. In kind it is functional. In a few lines:
as §3

Experiment [38] is filed under the species Rattus norvegicus. Briefly: Effect on spermine content of Dexamethasone treated rats. It counts as functional. In a few lines:
as §3

Experiment [39] is filed under the species Rattus norvegicus. Briefly: Effect on spermidine content of meso isomer Dexamethasone treated rats after 4 hour. It counts as functional. The essentials:
as §3

The species named for experiment [40] is Rattus norvegicus. Briefly: Effect on spermidine content of (+) isomer Dexamethasone treated rats after 1 hour. In kind it is functional. In a few lines:
as §3

The nature of experiment [41]: as §1. In kind it is functional, tissue-based, Rattus norvegicus, Liver. The essentials:
as §2

Values joined by “and” are separate entries in the source; they are usually repeats but may differ in a detail not shown here. Equal entries are not always repeated.

In experiment [1], `CNCCCCNC` yielded an Activity of 72. The Inhibition (usually the drop in the measured response relative to a control, in per cent) in [2] stood at 30%.
`CN(C)CCCCN` came in with an Activity in experiment [1] of 68. Further, in experiment [2], the Inhibition turned out to be 60%. Besides, on Ornithine decarboxylase, the Ki (as a rule, the dissociation constant of the complex between target and ligand, obtained from inhibition or displacement) was determined as 3 mM.
In experiment [1], `CC(N)CCC(C)N` (single isomer, unassigned; (+)) registered an Activity of 96. The same compound returned an Inhibition in experiment [2] of 98%.
As for `CC(N)CCC(C)N` (racemic), in experiment [1], the Activity was 91. For the same compound, the Inhibition in experiment [2] was 96%.
As for `CC(N)CCC(C)N` (stereo unspecified) [listing 1 of 2 here], in [1], the Activity amounted to 90. In experiment [2], the Inhibition was 93%.
`CC(N)CC(C)CN` (mixture of isomers): in experiment [1], the Activity is 85. This compound also had an Inhibition in experiment [2] of 76%. The same compound returned a Ki on Ornithine decarboxylase of 2.9 mM.
`CC(N)CCC(C)N` (single isomer, unassigned; (-)) yielded an Activity in experiment [1] of 97. Besides, in experiment [2], the Inhibition came out at 97%.
As for `CC(N)C(C)CCN` (mixture of isomers), in experiment [1], the Activity came out at 75. Moreover, the Inhibition in experiment [2] amounted to 70%. The compound further yielded a Ki on Ornithine decarboxylase of 3.8 mM.
For `CC(N)CCC(C)N` (stereo unspecified) [listing 2 of 2 here], the Polyamine content in the experiment listed under Rattus norvegicus [3] is 2700 nM/g and 1850 nM/g and 2800 nM/g; in the experiment filed under Rattus norvegicus [4], 1640 nM/g; in the experiment filed under Rattus norvegicus [5], 3000 nM/g and 2350 nM/g; in the experiment listed under Rattus norvegicus [6], 850 nM/g; in the experiment filed under Rattus norvegicus [7] it was 2240 nM/g; in the experiment filed under Rattus norvegicus [8], 50 nM/g. The Polyamine content in the experiment listed under Rattus norvegicus [9] is 980 nM/g; in the experiment filed under Rattus norvegicus [10], 1800 nM/g; in the experiment listed under Rattus norvegicus [11] it was 2400 nM/g and 1475 nM/g and 2500 nM/g; in the experiment filed under Rattus norvegicus [12], 2220 nM/g; in the experiment listed under Rattus norvegicus [13] it was 1550 nM/g and 900 nM/g and 1150 nM/g; in the experiment filed under Rattus norvegicus [14], 290 nM/g and 510 nM/g and 410 nM/g. Besides, the Polyamine content amounted to 580 nM/g in the experiment filed under Rattus norvegicus [15]; 1920 nM/g in the experiment filed under Rattus norvegicus [16]; 660 nM/g in the experiment listed under Rattus norvegicus [17]; 100 nM/g in the experiment filed under Rattus norvegicus [18]; 2600 nM/g in the experiment listed under Rattus norvegicus [19]; 2060 nM/g in the experiment filed under Rattus norvegicus [20]. Further, the Polyamine content in the experiment listed under Rattus norvegicus [21] is 1870 nM/g and 1950 nM/g and 2800 nM/g; in the experiment filed under Rattus norvegicus [22], 1640 nM/g; in the experiment listed under Rattus norvegicus [23] it was 1930 nM/g; in the experiment filed under Rattus norvegicus [24], 890 nM/g; in the experiment filed under Rattus norvegicus [25], 60 nM/g; in the experiment listed under Rattus norvegicus [26] it was 2400 nM/g. Also, the Polyamine content is 2600 nM/g and 2500 nM/g and 2350 nM/g in the experiment listed under Rattus norvegicus [27]; 1280 nM/g in the experiment filed under Rattus norvegicus [28]; 2080 nM/g in the experiment listed under Rattus norvegicus [29]; 1370 nM/g in the experiment filed under Rattus norvegicus [30]; 2680 nM/g in the experiment filed under Rattus norvegicus [31]; 40 nM/g in the experiment filed under Rattus norvegicus [32]. Further, the Polyamine content in the experiment filed under Rattus norvegicus [33] is 2300 nM/g; in the experiment listed under Rattus norvegicus [34] it was 2250 nM/g; in the experiment filed under Rattus norvegicus [35], 1800 nM/g; in the experiment listed under Rattus norvegicus [36], 400 nM/g; in the experiment listed under Rattus norvegicus [37], 160 nM/g; in the experiment listed under Rattus norvegicus [38] it was 2170 nM/g. Besides, the Polyamine content in the experiment filed under Rattus norvegicus [39] was 2280 nM/g; in the experiment filed under Rattus norvegicus [40], 2180 nM/g.
In experiment [1], `NCCCCN` [PUTRESCINE] gave an Activity of 90. Also, the Inhibition in experiment [2] was found to be 55%. This compound also showed a Ki at Ornithine decarboxylase of 3.3 mM.
The compound `CC(CN)C(C)CN` (mixture of isomers) returned a Ki in experiment [41] of 1 mM.
